This is an account of results in ChEMBL document CHEMBL4038330, “Discovery of Potent Orally Active Protease-Activated Receptor 1 (PAR1) Antagonists Based on Andrographolide” (J Med Chem, 2017).

One series concerns Platelet. In words: Effect on collagen-stimulated platelet aggregation in human platelet-rich plasma up to 10 uM preincubated for 20 mins followed by collagen stimulation measured after 5 mins by aggregometric analysis. Format: ADME, cell-based. The essentials:
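Human platelet-rich plasma stimulated with TRAP 15 µM, ADP 10 µM or collagen 5 µg/mL. ADP and collagen tests went up to 10 µM compound. Three separate experiments per agonist. Mean IC50 taken from IC50s of the independent experiments; values given as median ± SD.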

The target in series [1] is T1, Proteinase-activated receptor 1 (Homo sapiens, UniProt P25116).
T1 sequence (P25116 whole entry): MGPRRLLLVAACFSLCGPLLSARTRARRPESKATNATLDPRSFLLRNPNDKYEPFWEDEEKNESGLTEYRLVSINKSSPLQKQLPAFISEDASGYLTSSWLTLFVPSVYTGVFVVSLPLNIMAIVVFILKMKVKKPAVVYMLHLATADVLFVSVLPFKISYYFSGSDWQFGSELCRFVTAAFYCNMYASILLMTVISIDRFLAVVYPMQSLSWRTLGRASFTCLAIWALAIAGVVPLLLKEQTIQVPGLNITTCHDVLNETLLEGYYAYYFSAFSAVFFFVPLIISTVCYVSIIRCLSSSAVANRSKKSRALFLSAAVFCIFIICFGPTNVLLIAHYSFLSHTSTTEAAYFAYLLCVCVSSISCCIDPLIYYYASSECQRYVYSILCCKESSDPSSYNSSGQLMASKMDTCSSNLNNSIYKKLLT
In words: Antagonist activity at human PAR1 expressed in HEK293 cells co-expressing Galpha15 assessed as inhibition of haTRAP-induced calcium mobilization preincubated for 15 mins followed by haTRAP addition by calcium-4 dye based FLIPR assay. Format: functional, cell-based. (Calcium assays in cells follow changes in intracellular calcium, usually with a dye or a luminescent sensor.)

A short description of series [2]: Apparent clearance in Wistar rat at 5 mg/kg, po measured up to 24 hrs post dose by HPLC-MS/MS analysis. The series is classed as ADME, organism-based. As to conditions: in vivo, read-out: CL(app) (converted); call rule not given here. In outline:
(§1)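 Male Wistar rats, n = 6 per group, given 1 mg/kg intravenously or 5 mg/kg intragastrically. Blood concentrations followed over 24 h. Non-compartmental analysis; values as median ± SD. Bioavailability from oral versus intravenous exposure.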

Series [3] in a line: MRT (0 to infinity) in Wistar rat at 5 mg/kg, po measured up to 24 hrs post dose by HPLC-MS/MS analysis. Format: ADME, organism-based. As to conditions: in vivo. In outline:
as §1

Series [4] is described as follows: AUC (0 to infinity) in Wistar rat at 1 mg/kg, iv administered as bolus dose measured up to 24 hrs post dose by HPLC-MS/MS analysis. Format: ADME, organism-based. On the set-up: dose 1 mg/kg, time infinity, route intravenous. As to conditions: in vivo. In outline:
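Male Wistar rats, n = 6 per group, dosed intragastrically at 5 mg/kg or intravenously at 1 mg/kg. Blood concentrations followed over 24 h. Parameters from non-compartmental analysis, reported as median ± SD.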

The subject of series [5] is collagen-stimulated platelet aggregation. In words: Toxicity in guinea pig assessed as inhibition of collagen-stimulated platelet aggregation at 30 mg/kg, po pretreated for 2 hrs followed by collagen stimulation measured after 5 mins. The series is classed as organism-based, Cavia porcellus. As to conditions: in vivo.
The next series concerns Rattus norvegicus. In words: VRT (0 to infinity) in Wistar rat at 5 mg/kg, po measured up to 24 hrs post dose by HPLC-MS/MS analysis. The series is classed as ADME, organism-based. As to conditions: in vivo.
Series [6] concerns ADP-stimulated platelet aggregation. As to the kind of experiment: Toxicity in guinea pig assessed as inhibition of ADP-stimulated platelet aggregation at 10 mg/kg, po pretreated for 2 hrs followed by ADP stimulation measured after 5 mins. As to conditions: in vivo. Format: organism-based, Cavia porcellus.

The term IC50 denotes the midpoint of a concentration-inhibition curve. Broadly, the MRT inf is a mean duration of stay, worked out from the concentration-time curve. What is called AUC(0-inf) is total exposure, with the tail of the curve extrapolated. By inhibition is commonly meant the drop in the measured response relative to a control, in per cent.

In the case of `CC1CC[C@@H]2C(C)(C)[C@H](O)CC[C@@]2(C)[C@@H]1/C=C/c1ccc(-c2cccc(F)c2)cn1` (single isomer, unassigned), in the series with Platelet, the Activity entry is on record as “Non-Toxic”. The IC50 in series [1] came out at 1100 nM. Also, in series [2], the CL/F was 75 mL/min/kg. The MRT inf in series [3] is 5.6 h. The AUC(0-inf) in series [4] is 552 ng·h/mL. The inhibition at 5 min in series [5] was 6.8%; in series [6], 6.7%. The molecule further showed a VRT in the series with Rattus norvegicus of 25 ha2.
